Laboratory results as given in ChEMBL document CHEMBL3044653, “Synthesis and herbicidal activity of 2-(substituted phenoxyacetoxy)alkyl-5,5-dimethyl-1,3,2-dioxaphosphinan-2-one” (J Agric Food Chem, 2012).

Experiments:
[1] = system: Brassica napus; assay: Toxicity in Brassica napus (oilseed rape) assessed as inhibition at 150 g/hectare; type: functional
Procedure, shortened: (§1)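 For crop selectivity, conventional crop varieties were planted in 12 cm diameter plots and given a postemergence treatment at 150 g ai/ha. Injury was scored as percent inhibition, with 0–10% classed as safe to the crop.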

[2] = system: Brassica juncea; assay: Post-emergence herbicidal activity against Brassica juncea assessed as inhibition at 150 g/hectare treated at two-leaf stage by green house assay; type: functional
Procedure, shortened: (§2)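 Greenhouse postemergence spray of diluted formulation solutions onto broadleaf weeds at the two-leaf stage. Primary screen at 150 g ai/ha, with selected compounds retested at 75 and 37.5 g ai/ha. Abutilon was tested at 150 g ai/ha only. Read-out is percent herbicidal damage relative to an untreated control.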

[3] = system: Eclipta prostrata; assay: Post-emergence herbicidal activity against Eclipta prostrata assessed as inhibition at 150 g/hectare treated at two-leaf stage by green house assay; type: functional; procedure, shortened: as §2
[4] = system: Echinochloa crus-galli; assay: Post-emergence herbicidal activity against Echinochloa crus-galli (barnyard grass) assessed as inhibition at 150 g/hectare treated at one-leaf stage by green house assay; type: functional
Procedure, shortened: (§3)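 Monocot weeds were sprayed postemergence in the greenhouse at the one-leaf stage with diluted formulation solutions. Primary dose was 150 g ai/ha, with follow-up doses of 75 and 37.5 g ai/ha for selected compounds. Activity is scored as percent herbicidal damage compared with an untreated control.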

[5] = system: Setaria viridis; assay: Post-emergence herbicidal activity against Setaria viridis (green foxtail) assessed as inhibition at 150 g/hectare treated at one-leaf stage by green house assay; type: functional; procedure, shortened: as §3
[6] = system: Glycine max; assay: Toxicity in Glycine max (soybean) plant assessed as inhibition at 150 g/hectare; type: organism-based; settings: in vivo; procedure, shortened: as §1
[7] = system: Brassica juncea; assay: Post-emergence herbicidal activity against Brassica juncea assessed as inhibition at 37.5 g/hectare treated at two-leaf stage by green house assay; type: functional; procedure, shortened: as §2
[8] = system: Amaranthus retroflexus; assay: Post-emergence herbicidal activity against Amaranthus retroflexus assessed as inhibition at 37.5 g/hectare treated at two-leaf stage by green house assay; type: functional; procedure, shortened: as §2
[9] = system: Amaranthus retroflexus; assay: Post-emergence herbicidal activity against Amaranthus retroflexus assessed as inhibition at 75 g/hectare treated at two-leaf stage by green house assay; type: functional; procedure, shortened: as §2
[10] = system: Brassica juncea; assay: Post-emergence herbicidal activity against Brassica juncea assessed as inhibition at 75 g/hectare treated at two-leaf stage by green house assay; type: functional; procedure, shortened: as §2
[11] = system: Eclipta prostrata; assay: Post-emergence herbicidal activity against Eclipta prostrata assessed as inhibition at 75 g/hectare treated at two-leaf stage by green house assay; type: functional; procedure, shortened: as §2
[12] = system: Setaria viridis; assay: Post-emergence herbicidal activity against Setaria viridis (green foxtail) assessed as inhibition at 37.5 g/hectare treated at one-leaf stage by green house assay; type: functional; procedure, shortened: as §3
[13] = system: Oryza sativa; assay: Toxicity in Oryza sativa (rice) plant assessed as inhibition at 150 g/hectare; type: organism-based; settings: in vivo; procedure, shortened: as §1
[14] = system: Digitaria sanguinalis; assay: Post-emergence herbicidal activity against Digitaria sanguinalis (hairy crabgrass) assessed as inhibition at 150 g/hectare treated at one-leaf stage by green house assay; type: functional; procedure, shortened: as §3
[15] = system: Abutilon theophrasti; assay: Post-emergence herbicidal activity against Abutilon theophrasti (velvetleaf) assessed as inhibition at 150 g/hectare treated at two-leaf stage by green house assay; type: functional; procedure, shortened: as §2
[16] = system: Digitaria sanguinalis; assay: Post-emergence herbicidal activity against Digitaria sanguinalis (hairy crabgrass) assessed as inhibition at 75 g/hectare treated at one-leaf stage by green house assay; type: functional; procedure, shortened: as §3
[17] = system: Echinochloa crus-galli; assay: Post-emergence herbicidal activity against Echinochloa crus-galli (barnyard grass) assessed as inhibition at 37.5 g/hectare treated at one-leaf stage by green house assay; type: functional; procedure, shortened: as §3
[18] = system: Eclipta prostrata; assay: Post-emergence herbicidal activity against Eclipta prostrata assessed as inhibition at 37.5 g/hectare treated at two-leaf stage by green house assay; type: functional; procedure, shortened: as §2
[19] = system: Triticum aestivum; assay: Toxicity in Triticum aestivum (wheat) plant assessed as inhibition at 150 g/hectare; type: organism-based; settings: in vivo; procedure, shortened: as §1
[20] = system: Echinochloa crus-galli; assay: Post-emergence herbicidal activity against Echinochloa crus-galli (barnyard grass) assessed as inhibition at 75 g/hectare treated at one-leaf stage by green house assay; type: functional; procedure, shortened: as §3
[21] = system: Zea mays; assay: Toxicity in Zea mays (maize) plant assessed as inhibition at 150 g/hectare; type: organism-based; settings: in vivo; procedure, shortened: as §1
[22] = system: Amaranthus retroflexus; assay: Post-emergence herbicidal activity against Amaranthus retroflexus assessed as inhibition at 150 g/hectare treated at two-leaf stage by green house assay; type: functional; procedure, shortened: as §2
[23] = system: Setaria viridis; assay: Post-emergence herbicidal activity against Setaria viridis (green foxtail) assessed as inhibition at 75 g/hectare treated at one-leaf stage by green house assay; type: functional; procedure, shortened: as §3
[24] = system: Digitaria sanguinalis; assay: Post-emergence herbicidal activity against Digitaria sanguinalis (hairy crabgrass) assessed as inhibition at 37.5 g/hectare treated at one-leaf stage by green house assay; type: functional; procedure, shortened: as §3
[25] = system: Gossypium hirsutum; assay: Toxicity in Gossypium hirsutum (cotton) plant assessed as inhibition at 150 g/hectare; type: organism-based; settings: in vivo; procedure, shortened: as §1

SMILES	inhibition at 150 g/ha [1]	inhibition at 150 g/ha [2]	inhibition at 150 g/ha [3]	inhibition at 150 g/ha [4]	inhibition at 150 g/ha [5]	inhibition (INH) [6]	inhibition at 37.5 g/ha [7]	inhibition at 37.5 g/ha [8]	inhibition at 75 g/ha [9]	inhibition at 75 g/ha [10]	inhibition at 75 g/ha [11]	inhibition at 37.5 g/ha [12]	inhibition (INH) [13]	inhibition at 150 g/ha [14]	inhibition at 150 g/ha [15]	inhibition at 75 g/ha [16]	inhibition at 37.5 g/ha [17]	inhibition at 37.5 g/ha [18]	inhibition (INH) [19]	inhibition at 75 g/ha [20]	also measured
CCCCC(OC(=O)COc1ccc(Cl)cc1Cl)P1(=O)OCC(C)(C)CO1 (stereo not given)	40%	100%	75%	0%	0%	30%	90%	50%	70%	100%	40%	0%	30%	0%	90%	0%	0%	30%	10%	0%	inhibition (INH) [21]: 0%; inhibition at 150 g/ha [22]: 85%; inhibition at 75 g/ha [23]: 0%; inhibition at 37.5 g/ha [24]: 0%; inhibition (INH) [25]: 20%
CC1(C)COP(=O)(C(OC(=O)COc2ccc(Cl)cc2Cl)c2ccccc2)OC1 (stereo not given)	40%	100%	80%	0%	0%	30%	90%	50%	80%	95%	55%	0%	10%	0%	98%	0%	0%	50%	10%	0%	inhibition (INH) [21]: 0%; inhibition at 150 g/ha [22]: 90%; inhibition at 75 g/ha [23]: 0%; inhibition at 37.5 g/ha [24]: 0%; inhibition (INH) [25]: 40%
